The list is not random: actives were taken first. Their share in the collection is about 1.8%.
CSN inh = inhibitors of human CSN-mediated cullin deneddylation | inhibition, % at 12.5 µM | 360,000 tested, 0.38% active | Purified CSN, SCF-Nedd8-OG deneddylation, fluorescence polarization;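 active = pattern-corrected inhibition above about 35%, with an unprinted fluorescence ratio check between 0.5 and 1.5, limit read from the data, passing the limit was not always enough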
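assay system = purified human Csn5 enzyme expressed in HEK293T cells | amount = 0.24 nM enzyme | buffer or medium = Tris/NaCl/DTT buffer, pH 7.5 | reagent = 10 nM SCFSkp2-Nedd8OG | compound = one concentration, 12.5 µM, 0.25% DMSO | times = 90 min reaction at room temperature | signal = FP | read-out basis = % inhibition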
TPT1 inh = C. albicans TPT1 enzyme inhibition | recombinant caTPT1, FP RNA substrate dephosphorylation | 300,000 tested, 0.81% active | inhibition, % at 5 µM | AID 1962;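 active = inhibition above the mean of all tested compounds plus 3 SD, set per screening campaign, cut at about 24% in these data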
HNF4A DNA FP = change in binding of human HNF4 alpha to DNA. 360,000 tested, 0.3% active. activity change, % at 10 µM. HNF4a-FITC DNA binding, fluorescence polarization, 1 h. P41235; in the data active = activity change above about 30%, passing the limit was not always enough
SUMO HTRF inh = inhibitors of human SUMOylation (UBC9); P63279; HTRF SUMOylation assay, SAE1/SAE2 + UBC9, in vitro; inhibition, % at 35 µM; 290,000 tested, 0.36% active; AID 2006; in the data active = inhibition above about 50%, passing the limit was not always enough
Target sequence (P63279 whole entry, looked up): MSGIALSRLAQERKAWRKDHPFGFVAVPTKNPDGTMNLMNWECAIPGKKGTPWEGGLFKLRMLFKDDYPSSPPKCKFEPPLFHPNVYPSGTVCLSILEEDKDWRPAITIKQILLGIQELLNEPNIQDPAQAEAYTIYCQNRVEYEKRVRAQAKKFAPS
SENP1 inh = blocks the human SENP1 SUMO protease catalytic domain; 360,000 tested, 0.21% active; AID 624204; Q9P0U3; inhibition, % at 10 µM; recombinant SENP1 catalytic domain, CyPet-SUMO1-YPet FRET cleavage;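 active = inhibition at least 30% at 10 µM, raw YFP signal under a set limit, fluorescence ratio 0.5 to 1.5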
Target sequence (Q9P0U3 419-644 limits assumed): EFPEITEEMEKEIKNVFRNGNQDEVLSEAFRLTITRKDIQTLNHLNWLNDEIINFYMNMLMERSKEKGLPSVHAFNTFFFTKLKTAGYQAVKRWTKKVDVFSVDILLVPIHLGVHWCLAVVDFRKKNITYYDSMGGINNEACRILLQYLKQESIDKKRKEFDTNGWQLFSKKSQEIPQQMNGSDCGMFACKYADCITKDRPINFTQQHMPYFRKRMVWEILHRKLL
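Test system: hSENP1 catalytic domain, recombinant; Amount: 20 pM final SENP1 enzyme; Medium: Tris pH 8 buffer plus EDTA, NaCl, BME, BSA, NP40, catalase; Schedule: 50 min enzyme reaction, room temperature, light-protected; Technique: FRET fluorescence in CFP and YFP emission channels; Controls: no-enzyme wells low, DMSO-plus-enzyme wells high control.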
Rpn11 inh = inhibitors of human proteasome Rpn11. calls only at 20 µM. O00487. human 26S proteasome, Ub4-pepOG fluorescence polarization; 20S core pre-blocked with epoxomicin. 360,000 tested, 0.59% active;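 active = inhibition at 20 µM, scaled to each plate's controls, above about 33%, limit read from the data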
Rpn11 confirm = Rpn11 inhibition confirmation, single concentration | shares compounds with Rpn11 inh | purified human 26S proteasome, Ub4-pepOG fluorescence polarization; proteasome pretreated with epoxomicin | inhibition, % at 20 µM | 1,900 tested, 29% active | AID 602318
MMP-2 counter = MMP-2 (human) inhibition counter-screen; shares compounds with Rpn11 inh; 1,900 tested, 4% active; recombinant MMP-2, FRET peptide cleavage fluorescence; inhibition, % at 20 µM;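 note: human MMP-2 activated beforehand with APMA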
Thrombin inh = thrombin (bovine) inhibition counter-screen. shares compounds with Rpn11 inh. bovine thrombin cleavage of Ub4-pepOG, fluorescence polarization. inhibition, % at 20 µM. 1,900 tested, 13% active. AID 602333;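 active = mean inhibition at least 40% at 20 µM, or signal 3 deviations below plate average, so some actives read negative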
Each line names hits and unclear results; the compound was inactive in the other large screens (follow-up assays come after a bar, where shown). Cut-off read from the data, not from the text of the source, unless noted: active = inhibition above about 40%; inactive = the rest.

COc1ccc(Cc2c(-c3ccccc3)nc3c(C)cc(Br)cn23)c(C)c1	Rpn11 inh active (no result: TPT1 inh, SUMO HTRF inh) | Rpn11 confirm inactive | MMP-2 counter 47 | Thrombin inh inactive
Cc1ccc(-n2nc3c(N4CCC(C(=O)N5CCN(C)CC5)CC4)nnc(C)c3c2C)cc1	Rpn11 inh active | Rpn11 confirm inactive | MMP-2 counter inactive | Thrombin inh inactive
CCc1ccc(CNC(=O)C2CCCN(c3nnc(C)c4c(C)n(-c5ccccc5)nc34)C2)cc1 (stereo not given)	Rpn11 inh active | Rpn11 confirm inactive | MMP-2 counter inactive | Thrombin inh inactive
Cc1ccc(NC(=O)CC2SC(=Nc3ccc(O)cc3)NC2=O)cc1 (stereo not given)	none
COc1cccc(/C=C2\SC(N)=NC2=O)c1OS(=O)(=O)c1ccccc1	none
O=C(CCS(=O)(=O)c1ccc(Cl)cc1)Nc1nnc(-c2ccco2)o1	none (no result: SUMO HTRF inh)
CN(C)CCCNC(=O)C[C@H]1C[C@H](C(=O)N2CCCCC2)[C@@]2(CCc3ccccc3)c3[nH]c4cc(-c5ccco5)ccc4c3CCN2C1=O	none (no result: TPT1 inh, SUMO HTRF inh)
O=C(CCCN1C(=O)/C(=C\c2ccco2)SC1=S)Nc1ccc2ccccc2c1	none
Cc1cccc(C(=O)Nc2ccc(C(=O)N/N=C/c3cccnc3)cc2)c1	none
O=C(c1ccccc1F)N1CCN(c2cnn(-c3cccc(Cl)c3)c(=O)c2Cl)CC1	none
CCOC(=O)c1sc(NN=C(C(=O)OC)C(=O)OC)c(C(=O)OCC)c1C	Rpn11 inh active | Rpn11 confirm inactive | MMP-2 counter inactive | Thrombin inh inactive
COc1ccc(C2=NN(C(C#N)c3ccc(OC)c(OC)c3)C(c3ccccc3)C2)cc1 (stereo not given)	Rpn11 inh active | Rpn11 confirm inactive | MMP-2 counter inactive | Thrombin inh inactive
COc1ccc(C2CC(c3ccccc3)=NN2C(=O)COC(=O)c2cnc(Cl)c(Cl)c2)cc1 (stereo not given)	none
COC(c1ccc(Cl)cc1)(c1ccc(Cl)cc1)C(Oc1nccc(C)n1)C(=O)O (stereo not given)	none
Cc1ccc(NC(=O)c2ccc3c(c2)OCCO3)nc1	none (no result: SUMO HTRF inh)
CCCCCCSc1ccc(-c2nc3cc(C)ccn3c2NC2CCCCC2)cc1	Rpn11 inh active (no result: TPT1 inh, SUMO HTRF inh) | Rpn11 confirm inactive | MMP-2 counter inactive | Thrombin inh inactive
COc1ccc(C(=O)C(C)C(C)=O)c(OCc2ccccc2)c1OC (stereo not given)	none (no result: TPT1 inh, SUMO HTRF inh)
COc1cccc(C2c3c(C)nn(-c4ccc([N+](=O)[O-])cc4)c3N=C3C(=O)Nc4ccccc4N32)c1 (stereo not given)	HNF4A DNA FP 57, Rpn11 inh active | Rpn11 confirm inactive | MMP-2 counter inactive | Thrombin inh inactive
CCOc1ccc(C(=O)CCC(=O)NC(CC(C)C)C(=O)OC)cc1 (stereo not given)	none
Cc1cccc(OCC(=O)NNC(=O)c2cc(S(=O)(=O)N(C)C)ccc2N2CCCC2)c1	Rpn11 inh active (no result: TPT1 inh, SUMO HTRF inh) | Rpn11 confirm inactive | MMP-2 counter inactive | Thrombin inh inactive
CC1(C(=O)O)Sc2[nH]c(=O)sc2C2c3ccccc3OC(=O)C21 (stereo not given)	HNF4A DNA FP 39.1, Rpn11 inh active | Rpn11 confirm inactive | MMP-2 counter inactive | Thrombin inh inactive
Cc1ccc(CSc2cc(C)[nH]c(=O)n2)cc1	Rpn11 inh active | Rpn11 confirm inactive | MMP-2 counter inactive | Thrombin inh inactive
CCOC(=O)c1c(C)[nH]c(O)c1C=Nc1ccc(Cl)cc1	Rpn11 inh active | Rpn11 confirm inactive | MMP-2 counter inactive | Thrombin inh inactive
Cc1ccc2nc(SCC(=O)c3c(N)n(C)c(=O)n(C)c3=O)[nH]c2c1	Rpn11 inh active | Rpn11 confirm inactive | MMP-2 counter inactive | Thrombin inh inactive
COCCCn1cnnc1SCc1nc2sc(C(C)=O)c(C)c2c(=O)[nH]1	Rpn11 inh active | Rpn11 confirm inactive | MMP-2 counter inactive | Thrombin inh inactive

Screening data deposited in PubChem BioAssay by several laboratories.
